For data set [1], the target named is Glutamate receptor ionotropic, NMDA 2D (Rattus norvegicus) (UniProt Q62645). Nature of the data set: Allosteric modulation of rat GluN2D expressed in Xenopus laevis oocytes assessed as L-glutamate/glycine-induced current response at 100 uM at holding potential -60 mV by two-electrode voltage clamp method relative to L-glutamate/glycine. The data set is classed as cell-based. In a few lines: (§1)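 GluN1a with one GluN2 subunit; RNAs mixed 1:1–3 molar, 15–30 ng total injected into Xenopus oocytes, which were held in ND-96 at 17°C for 1–5 days. TEVC at −60 mV in 116 mM NaCl, 2 mM KCl, 0.3 mM BaCl2, 5 mM HEPES, pH 7.4. […] Reported as % of agonist-alone response, mean ± s.e.m., n≥4.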
Chain of Glutamate receptor ionotropic, NMDA 2D (Rattus norvegicus) (Q62645 whole entry): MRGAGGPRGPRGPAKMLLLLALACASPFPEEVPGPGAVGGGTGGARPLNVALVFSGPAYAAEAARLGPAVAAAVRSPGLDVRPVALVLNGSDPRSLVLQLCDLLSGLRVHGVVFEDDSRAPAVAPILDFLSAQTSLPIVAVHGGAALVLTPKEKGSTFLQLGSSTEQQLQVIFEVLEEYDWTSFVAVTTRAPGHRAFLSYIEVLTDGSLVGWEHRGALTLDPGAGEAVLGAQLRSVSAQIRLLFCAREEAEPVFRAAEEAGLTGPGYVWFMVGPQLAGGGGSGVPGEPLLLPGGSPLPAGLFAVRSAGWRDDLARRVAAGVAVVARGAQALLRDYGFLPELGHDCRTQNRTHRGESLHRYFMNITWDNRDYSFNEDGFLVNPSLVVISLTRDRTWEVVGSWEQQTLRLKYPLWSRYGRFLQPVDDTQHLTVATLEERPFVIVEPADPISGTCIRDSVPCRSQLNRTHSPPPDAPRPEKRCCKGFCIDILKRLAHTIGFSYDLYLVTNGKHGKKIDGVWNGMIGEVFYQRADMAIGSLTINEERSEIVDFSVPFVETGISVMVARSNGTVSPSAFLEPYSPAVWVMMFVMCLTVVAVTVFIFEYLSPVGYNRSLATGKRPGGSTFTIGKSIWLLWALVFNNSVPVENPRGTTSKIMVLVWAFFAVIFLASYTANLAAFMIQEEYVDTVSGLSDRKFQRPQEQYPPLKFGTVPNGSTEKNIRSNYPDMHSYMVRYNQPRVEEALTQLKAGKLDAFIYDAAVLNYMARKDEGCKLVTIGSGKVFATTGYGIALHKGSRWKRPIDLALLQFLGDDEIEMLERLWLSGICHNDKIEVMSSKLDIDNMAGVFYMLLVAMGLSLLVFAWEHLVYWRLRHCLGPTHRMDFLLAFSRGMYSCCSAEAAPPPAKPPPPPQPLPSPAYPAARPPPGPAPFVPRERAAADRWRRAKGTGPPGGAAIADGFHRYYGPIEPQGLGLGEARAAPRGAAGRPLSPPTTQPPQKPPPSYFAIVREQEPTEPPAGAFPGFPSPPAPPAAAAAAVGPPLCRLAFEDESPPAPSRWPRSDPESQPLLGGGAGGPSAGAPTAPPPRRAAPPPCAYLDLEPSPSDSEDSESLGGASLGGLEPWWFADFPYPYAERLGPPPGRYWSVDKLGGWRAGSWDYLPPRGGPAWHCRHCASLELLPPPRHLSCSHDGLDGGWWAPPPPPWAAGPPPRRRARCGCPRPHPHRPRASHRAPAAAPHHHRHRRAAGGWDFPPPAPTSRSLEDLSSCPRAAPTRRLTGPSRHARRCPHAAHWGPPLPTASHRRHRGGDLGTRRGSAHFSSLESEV
On the technique in general: Two-electrode voltage clamp is typically applied to oocytes expressing channels or transporters.

In data set [2] the target is Glutamate receptor ionotropic, NMDA 2B (Rattus norvegicus) (UniProt Q00960). Nature of the data set: Allosteric modulation of rat GluN2B expressed in Xenopus laevis oocytes assessed as L-glutamate/glycine-induced current response at 100 uM at holding potential -60 mV by two-electrode voltage clamp method relative to L-glutamate/glycine. The data set is classed as cell-based. In a few lines:
as §1

Data set [3] deals with Glutamate receptor ionotropic, NMDA 2C (Rattus norvegicus) (UniProt Q00961). Nature of the data set: Allosteric modulation of rat GluN2C expressed in Xenopus laevis oocytes assessed as L-glutamate/glycine-induced current response at 100 uM at holding potential -60 mV by two-electrode voltage clamp method relative to L-glutamate/glycine. The data set is classed as cell-based. The gist of the method: as §1
Chain of Glutamate receptor ionotropic, NMDA 2C (Rattus norvegicus) (Q00961 20-1237 limits assumed): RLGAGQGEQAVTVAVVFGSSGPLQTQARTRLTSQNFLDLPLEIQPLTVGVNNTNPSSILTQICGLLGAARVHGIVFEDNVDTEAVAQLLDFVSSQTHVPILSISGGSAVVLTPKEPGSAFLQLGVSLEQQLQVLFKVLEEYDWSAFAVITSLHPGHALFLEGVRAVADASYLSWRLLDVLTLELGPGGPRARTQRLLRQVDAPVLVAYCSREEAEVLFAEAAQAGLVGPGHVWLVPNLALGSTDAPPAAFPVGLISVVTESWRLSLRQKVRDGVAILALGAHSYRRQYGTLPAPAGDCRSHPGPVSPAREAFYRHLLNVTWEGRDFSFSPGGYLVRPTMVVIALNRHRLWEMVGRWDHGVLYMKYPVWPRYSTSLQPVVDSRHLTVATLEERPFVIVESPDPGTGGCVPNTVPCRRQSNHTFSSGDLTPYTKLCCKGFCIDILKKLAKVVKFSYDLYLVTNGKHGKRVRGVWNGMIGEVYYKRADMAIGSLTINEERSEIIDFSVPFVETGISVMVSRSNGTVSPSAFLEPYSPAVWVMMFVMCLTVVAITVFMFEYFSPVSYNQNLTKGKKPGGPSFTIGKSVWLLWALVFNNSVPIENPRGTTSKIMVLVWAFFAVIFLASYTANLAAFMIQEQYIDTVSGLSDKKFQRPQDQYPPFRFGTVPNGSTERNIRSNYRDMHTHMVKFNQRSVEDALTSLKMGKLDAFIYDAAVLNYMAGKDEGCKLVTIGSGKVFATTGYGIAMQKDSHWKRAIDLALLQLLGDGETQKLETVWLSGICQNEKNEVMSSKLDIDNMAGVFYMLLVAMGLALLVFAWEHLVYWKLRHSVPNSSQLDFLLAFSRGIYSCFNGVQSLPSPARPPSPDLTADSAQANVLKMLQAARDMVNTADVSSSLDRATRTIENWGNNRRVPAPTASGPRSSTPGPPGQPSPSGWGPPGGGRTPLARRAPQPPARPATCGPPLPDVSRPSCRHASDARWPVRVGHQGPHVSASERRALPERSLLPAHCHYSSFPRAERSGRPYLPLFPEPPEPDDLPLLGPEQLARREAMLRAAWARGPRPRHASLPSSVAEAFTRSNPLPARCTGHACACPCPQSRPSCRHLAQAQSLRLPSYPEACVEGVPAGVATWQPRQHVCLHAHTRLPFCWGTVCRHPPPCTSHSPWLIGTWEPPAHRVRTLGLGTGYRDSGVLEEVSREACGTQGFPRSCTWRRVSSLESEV

Data set [4] has as its target Glutamate receptor ionotropic, NMDA 2A (Rattus norvegicus) (UniProt Q00959). Nature of the data set: Allosteric modulation of rat GluN2A expressed in Xenopus laevis oocytes assessed as L-glutamate/glycine-induced current response at 100 uM at holding potential -60 mV by two-electrode voltage clamp method relative to L-glutamate/glycine. The data set is classed as cell-based. The gist of the method: as §1

A short description of data set [5]: Solubility of the compound at 100 uM. The class given is physicochemical. The gist of the method: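 Compounds were inspected for visible precipitation at the concentrations used in the oocyte assays.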
Data set [6] deals with Glutamate receptor ionotropic, NMDA 2C (Rattus norvegicus) (UniProt Q00961). Nature of the data set: Agonist activity at rat GluN2C expressed in Xenopus laevis oocytes assessed effect on current response at holding potential -60 mV by two-electrode voltage clamp method relative to L-glutamate/glycine. The class given is cell-based. In a few lines: as §1
Data set [7] deals with Glutamate receptor ionotropic, NMDA 2A (Rattus norvegicus) (UniProt Q00959). Nature of the data set: Agonist activity at rat GluN2A expressed in Xenopus laevis oocytes assessed effect on current response at holding potential -60 mV by two-electrode voltage clamp method relative to L-glutamate/glycine. The class given is cell-based. The gist of the method:
as §1

In data set [8] the target is Glutamate receptor ionotropic, NMDA 2D (Rattus norvegicus) (UniProt Q62645). Nature of the data set: Agonist activity at rat GluN2D expressed in Xenopus laevis oocytes assessed as effect on current response at holding potential -60 mV by two-electrode voltage clamp method relative to L-glutamate/glycine. The class given is cell-based. The gist of the method: as §1
The target in data set [9] is Glutamate receptor ionotropic, NMDA 2B (Rattus norvegicus) (UniProt Q00960). Nature of the data set: Agonist activity at rat GluN2B expressed in Xenopus laevis oocytes assessed as effect on current response at holding potential -60 mV by two-electrode voltage clamp method relative to L-glutamate/glycine. The class given is cell-based. In a few lines: as §1

Active and inactive are the calls of the source. No cut-off for these calls is given here.

For 26 compounds, Activity and solubility results are on record in ChEMBL document CHEMBL4422636, “Investigation of the structural requirements for N-methyl-D-aspartate receptor positive and negative allosteric modulators based on 2-naphthoic acid” (Eur J Med Chem, 2019).

Chain of Glutamate receptor ionotropic, NMDA 2A (Rattus norvegicus) (Q00959 23-1464 limits assumed): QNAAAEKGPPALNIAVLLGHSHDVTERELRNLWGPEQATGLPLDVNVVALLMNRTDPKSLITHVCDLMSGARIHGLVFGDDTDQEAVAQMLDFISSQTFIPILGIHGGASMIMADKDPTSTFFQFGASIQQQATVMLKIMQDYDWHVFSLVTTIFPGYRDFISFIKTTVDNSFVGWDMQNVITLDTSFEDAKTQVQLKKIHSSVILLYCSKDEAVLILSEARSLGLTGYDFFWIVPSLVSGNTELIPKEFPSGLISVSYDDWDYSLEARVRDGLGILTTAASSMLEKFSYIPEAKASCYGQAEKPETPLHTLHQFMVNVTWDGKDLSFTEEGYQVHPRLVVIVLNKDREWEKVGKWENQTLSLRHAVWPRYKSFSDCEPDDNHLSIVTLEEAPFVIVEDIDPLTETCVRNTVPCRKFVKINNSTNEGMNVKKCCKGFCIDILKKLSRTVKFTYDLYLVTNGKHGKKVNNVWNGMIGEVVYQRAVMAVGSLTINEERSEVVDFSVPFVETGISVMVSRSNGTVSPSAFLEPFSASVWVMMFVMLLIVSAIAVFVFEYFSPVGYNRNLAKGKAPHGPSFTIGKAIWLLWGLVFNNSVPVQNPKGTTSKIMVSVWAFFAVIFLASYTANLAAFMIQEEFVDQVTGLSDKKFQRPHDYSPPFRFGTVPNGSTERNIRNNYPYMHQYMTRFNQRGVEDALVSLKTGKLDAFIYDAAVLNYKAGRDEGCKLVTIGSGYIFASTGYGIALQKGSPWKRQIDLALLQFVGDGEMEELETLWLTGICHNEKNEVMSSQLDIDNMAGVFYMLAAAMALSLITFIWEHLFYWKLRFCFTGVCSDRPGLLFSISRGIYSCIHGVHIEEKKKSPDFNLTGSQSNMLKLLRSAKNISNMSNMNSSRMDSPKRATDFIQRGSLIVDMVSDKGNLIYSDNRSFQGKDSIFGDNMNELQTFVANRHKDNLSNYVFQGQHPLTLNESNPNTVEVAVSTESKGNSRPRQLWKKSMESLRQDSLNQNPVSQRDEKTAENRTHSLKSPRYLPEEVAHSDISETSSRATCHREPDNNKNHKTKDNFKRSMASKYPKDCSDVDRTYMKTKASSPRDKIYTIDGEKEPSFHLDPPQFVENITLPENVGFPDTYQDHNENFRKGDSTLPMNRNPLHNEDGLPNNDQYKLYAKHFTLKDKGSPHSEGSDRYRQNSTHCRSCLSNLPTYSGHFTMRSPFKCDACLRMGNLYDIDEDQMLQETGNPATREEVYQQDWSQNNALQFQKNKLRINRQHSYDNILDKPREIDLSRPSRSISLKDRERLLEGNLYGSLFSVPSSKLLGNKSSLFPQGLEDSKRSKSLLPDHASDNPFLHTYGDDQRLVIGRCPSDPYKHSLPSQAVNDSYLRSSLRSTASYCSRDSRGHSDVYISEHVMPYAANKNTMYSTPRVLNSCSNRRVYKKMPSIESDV

`CCC/C=C/c1ccc2cc(C(=O)O)ccc2c1`: the Activity in data set [1] amounted to 68%; in [2], 58%; in [3], 82%; in data set [4], 51%. Further, the solubility entry in data set [5] is “Soluble”. The outcome in data set [6], in data set [7], in [8] and in [9] was inactive.
Consider `COc1ccc(/C=C/c2ccc3cc(O)c(C(=O)O)cc3c2)cc1`, for which the Activity in [1] stood at 39%; in [2], 36%; in data set [3], 39.6%; in data set [4], 42.7%. In addition, the solubility entry in [5] is recorded as “Soluble”.
As to `O=C(O)c1cc2cc(/C=C/c3ccccc3)ccc2oc1=O`, the Activity in data set [1] was determined as 119%; in [2] it was 92%; in data set [3], 114%; in [4], 95.1%. Also, in data set [5], the solubility result was “Soluble”.
In the case of `CC(C)CCCc1ccc2cc(C(=O)O)c(C(=O)O)cc2c1`, the Activity worked out at 24% in data set [1], 88% in [2], 47% in data set [3] and 92% in data set [4]. Further, in data set [5], the solubility result is given as “Soluble”. The outcome in [6], in [7], in data set [8] and in data set [9] was inactive.
As for `CC(C)CNC(=O)c1ccc2cc(C(=O)O)ccc2c1`, the Activity in data set [1] came out at 99%; in data set [2] it was 65%; in data set [3] it was 46%; in data set [4], 65%. In addition, the solubility result in [5] is recorded as “Soluble”.
On to `O=C(O)c1cc2ccc(/C=C/c3ccccc3)cc2cc1C(=O)O`, for which the Activity was determined as 38.6% in data set [1], 66.7% in data set [2], 37.1% in data set [3] and 55% in data set [4]. Also, the solubility result in data set [5] is “Soluble”.
For the compound `CCCCCc1ccc2cc(CO)ccc2c1`, the Activity amounted to 85% in data set [1], 84% in [2], 76% in data set [3] and 89% in [4]. Also, the solubility entry in data set [5] is “Soluble”. For the same compound, the result in data set [6], in data set [7], in data set [8] and in [9] was inactive.
Regarding `O=C(O)c1cc2cc(/C=C/c3ccccc3C(=O)O)ccc2cc1O`, the Activity in [1] is 103%; in data set [2] it was 84.5%; in data set [3], 83.7%; in data set [4] it was 92.1%. Also, the solubility result in data set [5] is reported as “Soluble”.
Regarding `CC(C)CCCc1ccc2ccc(C(=O)O)cc2c1`, the Activity in data set [1] amounted to 80%; in [2] it was 120%; in [3], 115%; in data set [4], 123%. Besides, the solubility entry in data set [5] is “Soluble”. Further, the outcome in [6], in data set [7], in data set [8] and in data set [9] was inactive.
In the case of `CC(C)CSCc1ccc2cc(C(=O)O)ccc2c1`, the Activity in [1] amounted to 100%; in data set [2] it was 77%; in data set [3] it was 105%; in [4] it was 113%. Moreover, in [5], the solubility result is given as “Soluble”.
For `CC(C)COCc1ccc2cc(C(=O)O)ccc2c1` the same measures were 72%, 49%, 83%, 83% and “Soluble”.
For `O=C(O)c1cc2cc(CCc3ccccc3C(=O)O)ccc2cc1O` the same measures were 80.7%, 85.2%, 94.1%, 91.8% and “Soluble”.
For the compound `CC(C)CCCc1ccc2cc(O)c(C(=O)O)cc2c1`, the Activity in [1] turned out to be 180%; in data set [2], 113%; in [3], 113%; in data set [4], 78%. Further, the solubility entry in data set [5] was “Soluble”. In addition, the result in data set [6], in [7], in [8] and in [9] was inactive.
For `O=C(O)c1ccc2cc(C3CC3)ccc2c1`, the Activity in data set [1] amounted to 94%; in data set [2] it was 97%; in data set [3] it was 97%; in data set [4] it was 97%. For the same compound, the solubility result in data set [5] was “Soluble”. The outcome in [6], in [7], in data set [8] and in [9] was inactive.
For `CC(C)CC#Cc1ccc2cc(C(=O)O)ccc2c1`, the Activity was determined as 110% in data set [1], 99% in [2], 125% in data set [3] and 104% in data set [4]. Further, the solubility entry in data set [5] was “Soluble”. For the same compound, the outcome in data set [6], in data set [7], in data set [8] and in [9] was inactive.
As to `CC(C/C=C/c1ccc2cc(C(=O)O)ccc2c1)C(=O)O` (racemic), the Activity is 97% in [1], 97% in [2], 105% in [3] and 107% in data set [4]. Besides, the solubility entry in data set [5] was “Soluble”. Further, the result in data set [6], in data set [7], in [8] and in data set [9] was inactive.
For the compound `O=C(O)c1cc2cc(CCc3ccccc3)ccc2cc1O`, the Activity is 32.1% in data set [1], 54.3% in [2], 46.8% in data set [3] and 71.4% in [4]. In [5], the solubility entry is on record as “Soluble”.
For `O=C(O)c1ccc(/C=C/c2ccc3cc(O)c(C(=O)O)cc3c2)cc1` the same measures were 67%, 89%, 85.2%, 89.7% and “Soluble”.
With `O=C(O)c1ccc2cc(CCCCc3ccccc3)ccc2c1`, the Activity in data set [1] was determined as 115%; in [2], 120%; in data set [3], 123%; in [4], 118%. The solubility result in [5] is “Soluble”. Further, the outcome in data set [6], in data set [7], in [8] and in [9] was inactive.
Regarding `O=C(O)c1cccc(/C=C/c2ccc3cc(O)c(C(=O)O)cc3c2)c1`, the Activity stood at 61.4% in [1], 70% in [2], 76.8% in data set [3] and 90.3% in data set [4]. In addition, in [5], the solubility result is on record as “Soluble”.
For `COc1ccccc1/C=C/c1ccc2cc(O)c(C(=O)O)cc2c1` the same measures were 71%, 74%, 61.7%, 105% and “Soluble”.
The like results for `CC(C)COC(=O)c1ccc2cc(C(=O)O)ccc2c1` were, in that order, 169%, 179%, 144%, 159% and “Soluble”.
For `COc1cccc(/C=C/c2ccc3cc(O)c(C(=O)O)cc3c2)c1` the same measures were 29.9%, 24.9%, 30.8%, 52.4% and “Soluble”.
Regarding `CC(C)C(=O)OCc1ccc2cc(C(=O)O)ccc2c1`, the Activity in data set [1] is 42%; in [2] it was 45%; in data set [3], 56%; in data set [4], 73%. Besides, the solubility entry in data set [5] is “Soluble”.
For `O=C(O)c1ccc(CCc2ccc3cc(O)c(C(=O)O)cc3c2)cc1` the same measures were 92.6%, 95.8%, 115%, 102% and “Soluble”.
The like results for `CC(C)CCC(=O)c1ccc2cc(C(=O)O)ccc2c1` were, in that order, 79%, 82%, 99%, 128% and “Soluble”.
